# Measured values from different studies.
# Each line is one published result; the experiments were not run side by side.
# Target: Serine/threonine-protein kinase/endoribonuclease IRE1 (ERN1, Homo sapiens, UniProt O75460)
Structure (SMILES),observed,technique,concentration,remaining binding
c1cncc(-c2cccc(Nc3nccc(NC4CCCCC4)n3)c2)c1,binding,competition with immobilised ligand,10 µM,44%
O=C(O)[C@@H]1[C@@H](Cn2nnc3ccccc3c2=O)CC[C@H]1C(=O)c1ccc(OCCC2CCOCC2)cc1,cell-free assay,competition with immobilised ligand,1 µM,88%
CNC(=O)[C@@H]1CC[C@@H](n2c(-c3ccc4cnccc4c3)nc3ccc(C(=O)NCc4cccc(C(N)=O)c4)cc32)C1,binding,competition with immobilised ligand,1 µM,97%
N[C@@H]1CCN(c2nccc(-c3cnn4ncccc34)n2)C1,binding,,1 µM,100%
CNCc1ccccc1-c1csc([C@@H](C)Nc2nc(C)nc3cc(OC)c(OC)cc23)c1,cell-free assay,competition with immobilised ligand,1 µM,100%
CN(c1nccc(-c2cnn3ncccc23)n1)C1CC1,binding,,1 µM,100%
CCOCCn1cc(C(=O)Nc2ccc(-n3nc(-c4cccnc4)cc3C(F)(F)F)cn2)ccc1=O,cell-free assay,competition with immobilised ligand,1 µM,87%
COc1ncc2cc3ccccc3nc2c1C#N,cell-free assay,competition with immobilised ligand,5 µM,93%
COc1cccc(CNC(=O)c2nc3scc(COCc4ccc(C(=O)O)cc4)c3c(=O)[nH]2)c1,cell-free assay,competition with immobilised ligand,1 µM,89.7%
CN(C)c1nccc(-c2cnn3ncccc23)n1,binding,,1 µM,100%
Nc1ncc2c(n1)-c1c([nH]c3ccc(C#CC4CC4)cc13)CCCC2,binding,competition with immobilised ligand,1 µM,100%
O=C(NCCCN1CCOCC1)c1ccc(Nc2nccc(-c3cc4ccccc4s3)n2)cc1,binding,competition with immobilised ligand,1 µM,52%
CN(C)c1nccc(-c2cnc3ncccn23)n1,binding,,1 µM,60%
O=C(NCC1CCOCC1)c1n[nH]cc1NC(=O)c1c(F)cccc1F,binding,competition with immobilised ligand,1 µM,65%
F[C@@H]1CCN(c2nccc(-c3cnn4ncccc34)n2)C1,binding,,1 µM,83%
CN1CCN(c2cnc3c(C4CCN(C(=O)c5ccc(OC(F)(F)F)cc5N)CC4)ncnc3c2)CC1,cell-free assay,competition with immobilised ligand,1 µM,99%
COc1cnc(Nc2cccc(S(N)(=O)=O)c2)nc1N1CCN(c2ccccc2)C(=O)C1,binding,competition with immobilised ligand,1 µM,78%
O=C(c1ccc(Nc2nccc(-c3cc4ccccc4s3)n2)cc1)N1CCC(N2CCCC2)CC1,binding,competition with immobilised ligand,1 µM,41%
CC1CCCN1c1nccc(-c2cnn3ncccc23)n1 (stereo not drawn),binding,,1 µM,100%
CS(=O)(=O)N1CCCC(NC(=O)[C@H](CCC2CCCCC2)NC(=O)c2ccc(CNc3ncnc4c3nnn4-c3ccccc3)cc2)C1 (stereo partly drawn),cell-free assay,competition with immobilised ligand,0.1 µM,100%
Cc1cnc(Nc2ccc(C(=O)N3CCC(N4CCCC4)CC3)cc2)nc1-c1cc2ccccc2s1,binding,competition with immobilised ligand,1 µM,24%
